# Source: PubChem
# The entries come from a sample that favours hits as a whole.
# XBP1 UPR activ – adaptive UPR (XBP1) activation | activation, % at 20 µM | actives 0.33% (n = 330,000) | CHO-XBP1 luciferase reporter, IRE1-XBP1 UPR activation, luminescence; percent of tunicamycin response, DMSO as zero;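 active = versus positive control, 20 µM dose yields 30% or more activation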
#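 Material: CHO-XBP1 cells stably carrying IRE1-XBP1-driven luciferase reporter / Amount: 1000 cells per well / Compound: 20 µM, 1% DMSO / Times: 6 h treatment, 37 °C / Detection: luciferase luminescence / Measure: % activation of reporter signal versus tunicamycin and DMSO controls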
# UPR CHOP act – apoptotic UPR (CHOP) activation; actives 0.34% (n = 330,000); AID 449763; CHO-CHOP luciferase reporter, luminescence; percent of tunicamycin response over DMSO baseline; activation, % at 10 µM;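 active = at 10 µM dose, activation of 40% or more, normalized to positive control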
#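 System: CHO-CHOP luciferase reporter cell line; amount: 500 cells/well; buffer or medium: F12 medium containing 10% fetal bovine serum; incubation: 6 h compound exposure at 37 °C after overnight seeding; measured by: luciferase luminescence after 10 min with Steady-Glo reagent; evaluation: % reporter activation, DMSO baseline versus tunicamycin full activation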
# Beta2AR agonist – activates human beta-2 adrenergic receptor causing internalization | actives 0.43% (n = 340,000) | Am2.2-beta2AR cells, FAP receptor internalization, flow cytometry | P07550 | response, % (concentration not given with the values);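 active = response above a set limit, near 3 SD of response in nonfluorescent compounds, cut at about 42% in these data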
# Target sequence (P07550 whole entry, looked up): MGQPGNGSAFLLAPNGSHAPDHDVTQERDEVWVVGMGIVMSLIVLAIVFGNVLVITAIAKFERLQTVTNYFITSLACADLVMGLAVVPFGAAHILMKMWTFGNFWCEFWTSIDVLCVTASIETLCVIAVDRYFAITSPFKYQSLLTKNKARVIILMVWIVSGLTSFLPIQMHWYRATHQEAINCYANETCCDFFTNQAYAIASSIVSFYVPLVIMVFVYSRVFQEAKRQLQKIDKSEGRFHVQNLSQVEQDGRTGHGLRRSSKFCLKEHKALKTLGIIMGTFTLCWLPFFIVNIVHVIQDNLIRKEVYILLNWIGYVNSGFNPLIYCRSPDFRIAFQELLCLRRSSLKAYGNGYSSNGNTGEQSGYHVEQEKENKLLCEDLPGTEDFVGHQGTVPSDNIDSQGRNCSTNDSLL
# CHOP inhibitor – CHOP inhibition in unfolded protein response. inhibition, % at 10 µM. actives 3.8% (n = 220,000). AID 2732. CHO-K1 CHOP-promoter luciferase, tunicamycin-induced, 15-18 h;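 active = compounds that reduced the stress-induced luciferase reporter signal by more than about 70% of percent inhibition, limit read from the data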
# VLA-4 inh – inhibition in a human VLA-4 binding assay | actives 0.2% (n = 330,000) | P13612 | VLA-4 expressing cells, ligand binding flow cytometry | inhibition, % (about 7 µM as worked out from the volumes in the protocol) | AID 2557; in the data active = inhibition above about 50%
# CHOP inh conf – confirmation of CHOP induction inhibitors. AID 504437. inhibition, % at 10 µM. shares compounds with CHOP inhibitor. actives 45% (n = 2,100). CHO-CHOP promoter luciferase reporter, tunicamycin-induced, luminescence;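 active = mean of three repeat readings of reporter signal inhibition above a set limit, cut at about 70% in these data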
# Hits are given with their value; . = inactive; / = not tested or not shown.
SMILES,XBP1 UPR activ,UPR CHOP act,Beta2AR agonist,CHOP inhibitor,VLA-4 inh,CHOP inh conf
COc1ccc(CNC(=O)c2ccc(N3CCOCC3)c([N+](=O)[O-])c2)cc1,.,.,.,.,.,/
CCc1ccc(/C=C2/SC(=S)N(CCCC(=O)Nc3ccccc3C(=O)O)C2=O)cc1,.,.,.,/,.,/
COc1cccc(C(=O)NCCS(=O)(=O)NC2CCCC2)c1,.,.,.,/,.,/
CCc1nnc(NC(=O)c2ccc(S(=O)(=O)N3CCN(Cc4ccccc4)CC3)cc2)s1,.,.,.,97,.,.
COc1ccc2c(-c3cc4ccc(OCc5ccc(F)cc5)cc4oc3=O)cc(=O)oc2c1,/,/,.,103,.,.
Cc1cc(C)c(S(=O)(=O)NCCn2c(C)cc3ccccc32)c(C)c1,.,.,.,102,.,75
COC(=O)c1c(NC(=O)Cc2ccccc2)sc2c1CC(C)(C)NC2(C)C,.,.,.,/,.,/
COc1cc(C)nc(N2CCCC(C(=O)Nc3cccc(Cl)c3C)C2)n1 (stereo unspecified),.,.,.,105,.,95
S=c1[nH]nc(COc2ccccc2)n1/N=C/C(Cl)=C/c1ccccc1,.,.,.,103,.,.
Cc1ccc(-c2ccc(=O)n(Cc3ccc(F)cc3)n2)cc1,.,.,.,/,.,/
CC(C)(C)n1nnnc1C(c1ccc(F)cc1)N(Cc1ccc(F)cc1)Cc1ccco1 (stereo unspecified),.,.,.,.,.,/
C=CCn1c(=O)[nH]c2cc(C(=O)N3CCN(c4cc(C)ccc4C)CC3)ccc2c1=O,.,.,.,97,.,.
O=C(O)C(c1ccccc1)C1(O)CCC1 (stereo unspecified),/,/,.,/,/,/
O=C(Cc1cccs1)N/N=C/C(Br)=C/c1ccccc1,.,.,.,104,.,.
COc1ccc(C(=S)N2CCOCC2)cc1OS(=O)(=O)c1ccccc1[N+](=O)[O-],.,.,.,.,.,/
CC(C)(C)S(=O)N1Cc2cc(CO)ccc2[C@@H]1CCO (stereo partly specified),/,/,.,/,/,/
Nn1c(Nc2ccccc2)nc2sc3c(c2c1=O)CCC3,/,/,.,96,/,.
CCCNC(=O)COC(=O)c1ccccc1C(=O)c1ccc(Cl)c([N+](=O)[O-])c1,.,.,.,102,.,.
COc1cc(/C=C(\C#N)C(=O)N2CCOCC2)ccc1OCc1ccccc1,.,.,.,.,.,/
CC(C)(C)c1cc(OC(=O)c2ccccc2F)ccc1O,.,.,.,105,.,.
CN1CCN(c2ccc(-c3ccc4ccccc4n3)cc2)CC1,/,/,.,102,/,120
COc1cc(/C=N/O)c(Br)cc1OCC(=O)Nc1ccccc1C,.,.,.,.,.,/
O=c1c(Cl)c(Cl)cnn1-c1ccccc1,/,/,.,101,/,96
CC(=O)Nc1ccc(N/C=C(\C=O)c2nc3ccccc3o2)cc1,.,.,.,.,.,/
O=S(=O)(NCc1cc(-c2ccc(Cl)cc2)no1)c1ccc(Cl)cc1,.,.,.,102,.,.
SMILES,XBP1 UPR activ,UPR CHOP act,Beta2AR agonist,CHOP inhibitor,VLA-4 inh,CHOP inh conf
CCOc1cccc(N2CCN(CCNC(=O)Nc3ccc(C)cc3)CC2)c1C,.,.,.,/,.,/
O=C1c2nccnc2C(=O)N1c1ccc(C(F)(F)F)cc1,.,.,.,.,.,/
CC1(C)Oc2ccc3ccc(=O)oc3c2/C(=C/Nc2cccc(O)c2)C1=O,.,.,.,106,.,.
CCOc1ccc2cc(C3CC(c4ccco4)=NN3S(C)(=O)=O)c(Cl)nc2c1 (stereo unspecified),.,.,.,.,.,/
NNc1nc2sc3c(c2c(=O)n1Cc1ccccc1)CCC3,.,.,.,.,.,/
COc1cc(N=c2ssnc2Cl)cc(OC)c1,.,.,.,106,.,.
O=C(CCc1c[nH]c2ccccc12)NCCc1ccc(O)cc1,.,.,.,/,.,/
COc1ccccc1OCCCCN1CCN(c2ccccc2OC)CC1,.,.,.,.,.,/
CC(C)(C=O)C1=CC(=O)c2ccccc2C1=O,/,/,66,98,.,.
COc1ccc(C2CC(c3c(-c4ccccc4)c4cc(Cl)ccc4[nH]c3=O)=NN2S(C)(=O)=O)cc1OC (stereo unspecified),.,.,.,108,.,125
FC(F)(F)c1cccc(NC(=S)NC(c2ccccc2)c2ccccc2)c1,/,/,.,103,.,75
CC1=C(C)/C(=N\OC(=O)/C=C/c2ccccc2)C=CC1=O,.,.,.,104,.,.
COc1ccc(/C=C2\SC(=S)N(CCCC(=O)Nc3ccc(O)cc3)C2=O)cc1,.,.,.,99,.,112
COc1ccc(-c2c3c(nc4sc5c(=O)[nH]c(C)nc5c24)CCC3)cc1,.,.,.,113,.,.
CCCCCCCCNCCS(=O)(=O)NC1CCCCC1,/,/,.,/,/,/
Clc1nssc1=Nc1ccc(Br)cc1,/,/,.,106,/,131
Cc1cc(C)c2c(c1)/C(=N/NS(=O)(=O)c1ccc(Br)cc1)CCC2,.,.,.,106,.,82
CCCCCCCCCC(=O)NC(CN1CCOCC1)[C@H](O)c1ccccc1 (stereo partly specified),/,/,/,.,/,/
Cc1ccc(N2C(=O)CC(Nc3ccccc3)C2=O)cc1 (stereo unspecified),.,.,.,.,.,/
CCOc1ccc(C2C=C(c3ccc(C)cc3)Nc3nnnn32)cc1 (stereo unspecified),.,.,.,107,.,77
CC(C)(CN1CCCCC1)NS(=O)(=O)c1ccc(Cl)cc1,.,.,.,.,.,/
CC1CN(C(=S)Nc2cccc(Cl)c2Cl)CC(C)O1 (stereo unspecified),.,.,.,/,.,/
CCOc1ccccc1NC(=O)Cn1cnc2c(cnn2-c2ccc(C)c(C)c2)c1=O,.,.,.,.,.,/
S=C(Nc1ccc(Br)cc1)N1CCN(c2ccccn2)CC1,.,.,.,/,.,/
COc1ccc(C2CC(c3cccs3)=NN2S(C)(=O)=O)cc1OC (stereo unspecified),.,.,.,.,.,/
SMILES,XBP1 UPR activ,UPR CHOP act,Beta2AR agonist,CHOP inhibitor,VLA-4 inh,CHOP inh conf
CC1(C)Cc2c(sc3c2c(=N)n(Cc2ccco2)c(=O)n3Cc2ccc(Cl)cc2)CO1,.,.,.,.,.,/
O=[N+]([O-])c1cc(-n2cnnn2)ccc1N1CCC(Cc2ccccc2)CC1,.,.,.,104,.,.
O=c1c(Cl)c(N/N=C/c2ccc(Cl)cc2)cnn1-c1ccccc1,.,.,.,102,.,.
O=C(OCc1cc(Cl)cc2c1OCOC2)c1cccnc1Cl,.,.,.,/,.,/
CCOC(=O)c1c(-c2ccc(C)cc2)csc1NC(=O)C1CC=CCC1C(=O)O (stereo unspecified),.,.,.,.,.,/
Cc1c(-c2nc(N)nc(Nc3ccc(F)cc3)n2)oc2ccccc12,.,.,.,106,.,.
